How the values were obtained:
[1] = Cytotoxicity against human MT4 cells by MTT assay; format: toxicity, cell-based
[2] = tested on: Human immunodeficiency virus 1; assay: Antiviral activity against HIV-1 harboring Y181C mutant infected in human MT4 cells […]; format: functional, organism-based; settings: Human immunodeficiency virus 1, MT4
[3] = target: Human immunodeficiency virus type 1 reverse transcriptase (Human immunodeficiency virus 1, UniProt Q72547); assay: Inhibition of wild type HIV-1 Reverse transcriptase
[4] = Selectivity index, ratio of CC50 for cytotoxicity against human MT4 cells to EC50 for antiviral activity against wild type HIV-1 IIIB infected in human MT4 cells; format: toxicity, cell-based; settings: read-out: Ratio CC50/EC50
How it was run: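 Selectivity index calculated as CC50/EC50 ratio, both values from MTT viability readout in MT-4 cells, antiviral arm using wild-type HIV-1 IIIB.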

[5] = tested on: Human immunodeficiency virus 1; assay: Antiviral activity against HIV-1 harboring Y188L mutant infected in human MT4 cells assessed as inhibition of virus-induced cytopathic effect by MTT assay; settings: Human immunodeficiency virus 1, MT4
[6] = tested on: Human immunodeficiency virus 1; assay: Antiviral activity against HIV-1 harboring E138K mutant infected in human MT4 cells […]; format: functional, organism-based; settings: Human immunodeficiency virus 1, MT4
[7] = tested on: Human immunodeficiency virus 1; assay: Antiviral activity against HIV-1 harboring L100I mutant infected in human MT4 cells […]; format: functional, organism-based; settings: Human immunodeficiency virus 1, MT4
[8] = tested on: Human immunodeficiency virus 1; assay: Antiviral activity against wild type HIV-1 IIIB infected in human MT4 cells […]; format: functional, organism-based; settings: Human immunodeficiency virus 1, IIIB
[9] = tested on: Human immunodeficiency virus 1; assay: Antiviral activity against HIV-1 harboring K103N mutant infected in human MT4 cells […]; format: functional, organism-based; settings: Human immunodeficiency virus 1, MT4

SMILES	CC50 [1] [nM]	EC50 [2] [nM]	IC50 [3] [nM]	selectivity ratio [4]	EC50 [5] [nM]	EC50 [6] [nM]	EC50 [7] [nM]	EC50 [8] [nM]	EC50 [9] [nM]
N#Cc1ccc(Nc2nccc(/C(=N/N)c3ccc(-c4ccc(C#N)cc4)cc3F)n2)cc1	> 46000	210	20	> 6210	> 46100	194	69	7	125
N#Cc1ccc(Nc2nccc(C(NC3CC3)c3ccc(-c4ccc(C#N)cc4)cc3C(F)(F)F)n2)cc1 (centres undefined)	75000			250				294	
N#Cc1ccc(Nc2nccc(C(NC3CC3)c3ccc(-c4ccc(C#N)cc4)cc3F)n2)cc1 (centres undefined)	> 271000			> 431				630	
N#Cc1ccc(Nc2nccc(C(NC3CC3)c3ccc(-c4ccc(C#N)cc4)cc3OC(F)(F)F)n2)cc1 (centres undefined)	73000			125				589	
CC(C)NC(c1ccnc(Nc2ccc(C#N)cc2)n1)c1ccc(-c2ccc(C#N)cc2)cc1F (centres undefined)	45000			70				649	
N#CCCNC(c1ccnc(Nc2ccc(C#N)cc2)n1)c1ccc(-c2ccc(C#N)cc2)cc1Cl (centres undefined)	> 255000			> 3600				71	
C/N=C(/c1ccnc(Nc2ccc(C#N)cc2)n1)c1ccc(-c2ccc(C#N)cc2)cc1OC(F)(F)F	> 251000	361	221	> 19100	20100	122	301	13	281
C/N=C(/c1ccnc(Nc2ccc(C#N)cc2)n1)c1ccc(-c2ccc(C#N)cc2)cc1C	> 47000	420	58	> 3940	> 46700	82	1540	12	373
C/N=C(/c1ccnc(Nc2ccc(C#N)cc2)n1)c1ccc(-c2ccc(C#N)cc2)cc1OC	16000	293	61	1960	4460	83	293	8	169
CCCNC(c1ccnc(Nc2ccc(C#N)cc2)n1)c1ccc(-c2ccc(C#N)cc2)cc1Cl (centres undefined)	> 261000			> 1420				184	
CCCNC(c1ccnc(Nc2ccc(C#N)cc2)n1)c1ccc(-c2ccc(C#N)cc2)cc1OC (centres undefined)	14000			110				131	
N#Cc1ccc(Nc2nccc(/C(=N/N)c3ccc(-c4ccc(C#N)cc4)cc3C(F)(F)F)n2)cc1	68000	134	58	2170	1140	68	58	31	106
COc1cc(-c2ccc(C#N)cc2)ccc1C(NC1CC1)c1ccnc(Nc2ccc(C#N)cc2)n1 (centres undefined)	123000			1680				72	
Cc1cc(-c2ccc(C#N)cc2)ccc1C(NC(C)C)c1ccnc(Nc2ccc(C#N)cc2)n1 (centres undefined)	82000			495				166	
N#Cc1ccc(Nc2nccc(C(NCCF)c3ccc(-c4ccc(C#N)cc4)cc3Cl)n2)cc1 (centres undefined)	> 259000			> 3370				77	
CC(C)NC(c1ccnc(Nc2ccc(C#N)cc2)n1)c1ccc(-c2ccc(C#N)cc2)cc1OC(F)(F)F (centres undefined)	23000			24				927	
CCNC(c1ccnc(Nc2ccc(C#N)cc2)n1)c1ccc(-c2ccc(C#N)cc2)cc1OC (centres undefined)	20000			60				326	
CCCNC(c1ccnc(Nc2ccc(C#N)cc2)n1)c1ccc(-c2ccc(C#N)cc2)cc1C(F)(F)F (centres undefined)	90000			87				1010	
N#Cc1ccc(Nc2nccc(C(NCC(F)(F)F)c3ccc(-c4ccc(C#N)cc4)cc3Cl)n2)cc1 (centres undefined)	> 241000			> 1070				231	
CCNC(c1ccnc(Nc2ccc(C#N)cc2)n1)c1ccc(-c2ccc(C#N)cc2)cc1OC(F)(F)F (centres undefined)	21000			43				505	

SMILES	CC50 [1] [nM]	EC50 [2] [nM]	IC50 [3] [nM]	selectivity ratio [4]	EC50 [5] [nM]	EC50 [6] [nM]	EC50 [7] [nM]	EC50 [8] [nM]	EC50 [9] [nM]
CCNC(c1ccnc(Nc2ccc(C#N)cc2)n1)c1ccc(-c2ccc(C#N)cc2)cc1Cl (centres undefined)	19000			187				99	
N#Cc1ccc(Nc2nccc(C(NCCCCl)c3ccc(-c4ccc(C#N)cc4)cc3Cl)n2)cc1 (centres undefined)	> 244000			> 1260				195	
CCNC(c1ccnc(Nc2ccc(C#N)cc2)n1)c1ccc(-c2ccc(C#N)cc2)cc1C (centres undefined)	12000			188				63	
N#Cc1ccc(Nc2nccc(C(NCCCl)c3ccc(-c4ccc(C#N)cc4)cc3Cl)n2)cc1 (centres undefined)	243000			5890				42	
CC(C)NC(c1ccnc(Nc2ccc(C#N)cc2)n1)c1ccc(-c2ccc(C#N)cc2)cc1C(F)(F)F (centres undefined)	29000			25				1190	
CCNC(c1ccnc(Nc2ccc(C#N)cc2)n1)c1ccc(-c2ccc(C#N)cc2)cc1C(F)(F)F (centres undefined)	22000			146				153	
Cc1ccnc2c1NC(=O)c1cccnc1N2C1CC1 [NEVIRAPINE]					> 15000		2060		
CC(C)NC(c1ccnc(Nc2ccc(C#N)cc2)n1)c1ccc(-c2ccc(C#N)cc2)cc1Cl (centres undefined)	30000			130				230	
CCCNC(c1ccnc(Nc2ccc(C#N)cc2)n1)c1ccc(-c2ccc(C#N)cc2)cc1F (centres undefined)	> 270000			> 1060				259	
N#Cc1ccc(Nc2nccc(C(NCCCO)c3ccc(-c4ccc(C#N)cc4)cc3Cl)n2)cc1 (centres undefined)	23000			345				67	
O=C1Nc2ccc(Cl)cc2[C@@](C#CC2CC2)(C(F)(F)F)O1 [EFAVIRENZ]	> 6300	8							
N#Cc1ccc(Nc2nccc(C(C#N)c3ccc(-c4ccc(C#N)cc4)cc3F)n2)cc1 (centres undefined)	36000	870		1360	9810	170	1210		900
CCCNC(c1ccnc(Nc2ccc(C#N)cc2)n1)c1ccc(-c2ccc(C#N)cc2)cc1C (centres undefined)	> 273000			> 1870				146	
N#Cc1ccc(Nc2nccc(C(NC3CC3)c3ccc(-c4ccc(C#N)cc4)cc3Cl)n2)cc1 (centres undefined)	> 262000			> 1800				147	
Cc1cc(-c2ccc(C#N)cc2)ccc1C(NC1CC1)c1ccnc(Nc2ccc(C#N)cc2)n1 (centres undefined)	> 274000			> 1760				156	
N#Cc1ccc(Nc2nccc(C(NCCO)c3ccc(-c4ccc(C#N)cc4)cc3Cl)n2)cc1 (centres undefined)	22000			238				92	
CCNC(c1ccnc(Nc2ccc(C#N)cc2)n1)c1ccc(-c2ccc(C#N)cc2)cc1F (centres undefined)	31000			87				357	
CCCNC(c1ccnc(Nc2ccc(C#N)cc2)n1)c1ccc(-c2ccc(C#N)cc2)cc1OC(F)(F)F (centres undefined)	27000			40				662	
COc1cc(-c2ccc(C#N)cc2)ccc1C(NC(C)C)c1ccnc(Nc2ccc(C#N)cc2)n1 (centres undefined)	20000			94				211	

Reference: ChEMBL document CHEMBL6153064, “Structure-based discovery of novel diarylpyrimidines as potent and selective Non-Nucleoside reverse transcriptase inhibitors: From CH(CN)-Biphenyl-Diarylpyrimidines to CNNH2-Biphenyl-Diarylpyrimidines” (Eur J Med Chem, 2025)
